Experimental data published in publication PMC3901358 (Journal of immunology (Baltimore, Md. : 1950), 2010).

Experiments:
[1] = system: CD4^+ T cells from PBLs of melanoma patients; experiment: In vitro sensitization of PBLs with peptide and intracellular cytokine staining; assay type: cell-based, human; details: for patients with peptide-specific spontaneous CD4^+ T cells: 16 patients with stage IV LAGE-1^+/NY-ESO-1^+ melanoma, ICS after 10–12 d IVS; for Th1/Th2 Spontaneous Response Test by ICS, response type / Number of IFN-γ–producing CD4^+ T cells / number of IL-5–producing CD4^+ T cells: PBLs, 10–12 d IVS with the peptide, ICS; for Number of IFN-γ–producing CD4^+ T cells / number of IL-5–producing CD4^+ T cells: background subtracted
[2] = system: Serum NY-ESO-1– and LAGE-1b–specific Abs; experiment: ELISA of patient sera on plates coated with peptide or protein; assay type: binding, human; details: among the 16 patients with NY-ESO-1^+/LAGE-1^+ tumors
Summary of the method: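 Plates coated overnight at 4°C with recombinant NY-ESO-1 protein or 18-aa overlapping LAGE-1b peptides (P132–P210), 1 µg/ml in 15 mM Na₂CO₃/30 mM NaHCO₃ pH 9.6 with 0.02% NaN₃. Blocked overnight at 4°C with PBS/2% BSA. Patient sera (NY-ESO-1⁺/LAGE-1⁺ or negative tumors) in PBS/2% BSA, 4-fold dilution series, 2 h RT. Goat anti-human IgG-AP 1 h RT. Phosphatase substrate 25 min RT, read immediately.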

[3] = system: LAGE-1–specific CD4^+ T cell clones; experiment: IFN-γ ELISPOT, CD4+ T cell clones with peptide-pulsed L.DR cells; assay type: cell-based, human; details: 48-h IFN-γ ELISPOT
[4] = irrelevant control peptide (1 µg/ml), all healthy donors and patients, 6 h ICS

HIVpol711–725: irrelevant HIV-derived control peptide in ICS [reference compound]
mean value of IFN-γ–producing CD4^+ T cells [1, 4]: 25 per 10^5 CD4^+ T cells
mean value of IL-5–producing CD4^+ T cells [1, 4]: 22 per 10^5 CD4^+ T cells

LAGE-1_97–114: 18-aa overlapping synthetic peptide, LAGE-1 positions 97–114; immunodominant epitope (SSPMEAELVRRILSRDAA; UniProt O75638 97-114, looked up, fragment)
patients with peptide-specific spontaneous CD4^+ T cells [1]: 7 out of 16
Th1/Th2 Spontaneous Response Test by ICS, response type ([1]; patient MP2): Th2 (0, 100)
Number of IFN-γ–producing CD4^+ T cells ([1]; patient MP2): 0 per 10^5 CD4^+ T cells
number of IL-5–producing CD4^+ T cells ([1]; patient MP2): 100 per 10^5 CD4^+ T cells
Th1/Th2 Spontaneous Response Test by ICS, response type ([1]; patient MP4): Th1 (101, 18)
Number of IFN-γ–producing CD4^+ T cells ([1]; patient MP4): 101 per 10^5 CD4^+ T cells
number of IL-5–producing CD4^+ T cells ([1]; patient MP4): 18 per 10^5 CD4^+ T cells
Th1/Th2 Spontaneous Response Test by ICS, response type ([1]; patient MP6): Th1 (110, 20)
Number of IFN-γ–producing CD4^+ T cells ([1]; patient MP6): 110 per 10^5 CD4^+ T cells
number of IL-5–producing CD4^+ T cells ([1]; patient MP6): 20 per 10^5 CD4^+ T cells
Th1/Th2 Spontaneous Response Test by ICS, response type ([1]; patient MP7): Th2 (0, 435)
Number of IFN-γ–producing CD4^+ T cells ([1]; patient MP7): 0 per 10^5 CD4^+ T cells
number of IL-5–producing CD4^+ T cells ([1]; patient MP7): 435 per 10^5 CD4^+ T cells
Th1/Th2 Spontaneous Response Test by ICS, response type ([1]; patient MP9): Th1/Th2 (83, 193)
Number of IFN-γ–producing CD4^+ T cells ([1]; patient MP9): 83 per 10^5 CD4^+ T cells
number of IL-5–producing CD4^+ T cells ([1]; patient MP9): 193 per 10^5 CD4^+ T cells
Th1/Th2 Spontaneous Response Test by ICS, response type ([1]; patient MP15): Th1/Th2 (60, 530)
Number of IFN-γ–producing CD4^+ T cells ([1]; patient MP15): 60 per 10^5 CD4^+ T cells
number of IL-5–producing CD4^+ T cells ([1]; patient MP15): 530 per 10^5 CD4^+ T cells
Th1/Th2 Spontaneous Response Test by ICS, response type ([1]; patient MP16): Th1 (170, 0)
Number of IFN-γ–producing CD4^+ T cells ([1]; patient MP16): 170 per 10^5 CD4^+ T cells
number of IL-5–producing CD4^+ T cells ([1]; patient MP16): 0 per 10^5 CD4^+ T cells

LAGE-1_104–121: 18-aa overlapping synthetic peptide, LAGE-1 positions 104–121; immunodominant epitope (LVRRILSRDAAPLPRPGA; UniProt O75638 104-121, looked up, fragment)
patients with peptide-specific spontaneous CD4^+ T cells [1]: 10 out of 16
Th1/Th2 Spontaneous Response Test by ICS, response type ([1]; patient MP1): Th1/Th2 (213, 79)
Number of IFN-γ–producing CD4^+ T cells ([1]; patient MP1): 213 per 10^5 CD4^+ T cells
number of IL-5–producing CD4^+ T cells ([1]; patient MP1): 79 per 10^5 CD4^+ T cells
Th1/Th2 Spontaneous Response Test by ICS, response type ([1]; patient MP2): Th2 (0, 110)
Number of IFN-γ–producing CD4^+ T cells ([1]; patient MP2): 0 per 10^5 CD4^+ T cells
number of IL-5–producing CD4^+ T cells ([1]; patient MP2): 110 per 10^5 CD4^+ T cells
Th1/Th2 Spontaneous Response Test by ICS, response type ([1]; patient MP3): Th1 (130, 0)
Number of IFN-γ–producing CD4^+ T cells ([1]; patient MP3): 130 per 10^5 CD4^+ T cells
number of IL-5–producing CD4^+ T cells ([1]; patient MP3): 0 per 10^5 CD4^+ T cells
Th1/Th2 Spontaneous Response Test by ICS, response type ([1]; patient MP5): Th1/Th2 (505, 80)
Number of IFN-γ–producing CD4^+ T cells ([1]; patient MP5): 505 per 10^5 CD4^+ T cells
number of IL-5–producing CD4^+ T cells ([1]; patient MP5): 80 per 10^5 CD4^+ T cells
Th1/Th2 Spontaneous Response Test by ICS, response type ([1]; patient MP6): Th1/Th2 (351, 185)
Number of IFN-γ–producing CD4^+ T cells ([1]; patient MP6): 351 per 10^5 CD4^+ T cells
number of IL-5–producing CD4^+ T cells ([1]; patient MP6): 185 per 10^5 CD4^+ T cells
Th1/Th2 Spontaneous Response Test by ICS, response type ([1]; patient MP7): Th2 (0, 543)
Number of IFN-γ–producing CD4^+ T cells ([1]; patient MP7): 0 per 10^5 CD4^+ T cells
number of IL-5–producing CD4^+ T cells ([1]; patient MP7): 543 per 10^5 CD4^+ T cells
Th1/Th2 Spontaneous Response Test by ICS, response type ([1]; patient MP8): Th1/Th2 (341, 221)
Number of IFN-γ–producing CD4^+ T cells ([1]; patient MP8): 341 per 10^5 CD4^+ T cells
number of IL-5–producing CD4^+ T cells ([1]; patient MP8): 221 per 10^5 CD4^+ T cells
Th1/Th2 Spontaneous Response Test by ICS, response type ([1]; patient MP9): Th1/Th2 (205, 65)
Number of IFN-γ–producing CD4^+ T cells ([1]; patient MP9): 205 per 10^5 CD4^+ T cells
number of IL-5–producing CD4^+ T cells ([1]; patient MP9): 65 per 10^5 CD4^+ T cells
Th1/Th2 Spontaneous Response Test by ICS, response type ([1]; patient MP12): Th1 (270, 0)
Number of IFN-γ–producing CD4^+ T cells ([1]; patient MP12): 270 per 10^5 CD4^+ T cells
number of IL-5–producing CD4^+ T cells ([1]; patient MP12): 0 per 10^5 CD4^+ T cells
Th1/Th2 Spontaneous Response Test by ICS, response type ([1]; patient MP14): Th1 (400, 0)
Number of IFN-γ–producing CD4^+ T cells ([1]; patient MP14): 400 per 10^5 CD4^+ T cells
number of IL-5–producing CD4^+ T cells ([1]; patient MP14): 0 per 10^5 CD4^+ T cells

LAGE-1b118–135: 18-aa overlapping synthetic peptide, LAGE-1b positions 118–135; immunodominant epitope (RPGAVLKDFTVSGNLLFM; LAGE-1b; UniProt O75638 118-135, looked up, fragment)
patients with peptide-specific spontaneous CD4^+ T cells [1]: 9 out of 16

LAGE-1b167–184: 18-aa overlapping synthetic peptide, LAGE-1b positions 167–184 (DLRTPKHKVSEQRPGTPG; LAGE-1b; UniProt O75638 167-184, looked up, fragment)
number of patients with high titers of LAGE-1b Abs recognizing the peptide [2]: 4

LAGE-1b188–210: overlapping synthetic peptide, LAGE-1b positions 188–210 (PEGAQGDGCRGVAFNVMFSAPHI; LAGE-1b; UniProt O75638 188-210, looked up, fragment)
number of patients with high titers of LAGE-1b Abs recognizing the peptide [2]: 4

NY-ESO-1_104–121: NY-ESO-1 peptide overlapping the LAGE-1_104–121 sequence, control (LARRSLAQDAPPLPVPGV; UniProt P78358 104-121, looked up, fragment)
recognition of peptide by LAGE-1_104–121–specific CD4^+ T cell clone 116/12 [3]: did not recognize
